Source: ChEMBL document CHEMBL1154626, “Novel, potent, and selective quinoxaline-based 5-HT(3) receptor ligands. 1. Further structure-activity relationships and pharmacological characterization” (J Med Chem, 2009)
Each block holds one compound with its values, some of them ahead of it.

Columns and labels:
[1] = biological target: T1, 5-hydroxytryptamine receptor 3A (Rattus norvegicus, UniProt P35563); experiment: Displacement of [3H]LY278584 from 5HT3 receptor in rat cortical homogenate
T1 sequence (P35563 whole entry): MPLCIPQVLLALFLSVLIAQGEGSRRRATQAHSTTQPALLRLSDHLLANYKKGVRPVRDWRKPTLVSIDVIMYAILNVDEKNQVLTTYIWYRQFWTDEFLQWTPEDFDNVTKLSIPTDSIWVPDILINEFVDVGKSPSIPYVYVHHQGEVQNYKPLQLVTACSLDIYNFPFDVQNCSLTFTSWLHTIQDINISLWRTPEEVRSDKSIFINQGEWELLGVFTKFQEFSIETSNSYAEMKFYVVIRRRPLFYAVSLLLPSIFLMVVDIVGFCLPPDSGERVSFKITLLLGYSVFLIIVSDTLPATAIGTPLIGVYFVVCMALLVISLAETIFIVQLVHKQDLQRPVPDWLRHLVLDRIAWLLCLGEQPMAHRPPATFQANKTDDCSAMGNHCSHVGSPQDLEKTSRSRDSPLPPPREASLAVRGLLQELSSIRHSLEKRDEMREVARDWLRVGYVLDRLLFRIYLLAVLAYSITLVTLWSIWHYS
How it was run: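 Rat cortical homogenate, competition against [3H]LY278584 binding. Ki is the concentration giving half-maximal inhibition of binding, as the mean ± S.E.M. of three determinations.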

[2] = biological target: D(2) dopamine receptor (Rattus norvegicus, UniProt P61169); experiment: Displacement of [3H]spiperone from dopamine D2 receptor in rat striatum
D(2) dopamine receptor, sequence (P61169 whole entry): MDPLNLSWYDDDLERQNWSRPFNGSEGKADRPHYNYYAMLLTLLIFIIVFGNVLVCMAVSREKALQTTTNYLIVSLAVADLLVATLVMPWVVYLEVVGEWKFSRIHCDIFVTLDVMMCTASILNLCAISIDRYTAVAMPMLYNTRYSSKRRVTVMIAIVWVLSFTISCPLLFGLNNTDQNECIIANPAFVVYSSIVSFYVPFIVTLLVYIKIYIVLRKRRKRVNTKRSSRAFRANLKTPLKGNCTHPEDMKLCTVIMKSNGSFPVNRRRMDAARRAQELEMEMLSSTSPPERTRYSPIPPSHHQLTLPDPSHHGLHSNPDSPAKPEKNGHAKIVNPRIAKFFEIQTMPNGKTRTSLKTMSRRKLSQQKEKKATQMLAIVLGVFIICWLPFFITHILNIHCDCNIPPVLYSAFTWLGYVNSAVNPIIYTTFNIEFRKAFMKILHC

[3] = biological target: T2, Alpha-2A adrenergic receptor (Rattus norvegicus, UniProt P22909); experiment: Displacement of [3H]RX821002 from adrenergic alpha2 receptor in rat cortex
T2 sequence (P22909 whole entry): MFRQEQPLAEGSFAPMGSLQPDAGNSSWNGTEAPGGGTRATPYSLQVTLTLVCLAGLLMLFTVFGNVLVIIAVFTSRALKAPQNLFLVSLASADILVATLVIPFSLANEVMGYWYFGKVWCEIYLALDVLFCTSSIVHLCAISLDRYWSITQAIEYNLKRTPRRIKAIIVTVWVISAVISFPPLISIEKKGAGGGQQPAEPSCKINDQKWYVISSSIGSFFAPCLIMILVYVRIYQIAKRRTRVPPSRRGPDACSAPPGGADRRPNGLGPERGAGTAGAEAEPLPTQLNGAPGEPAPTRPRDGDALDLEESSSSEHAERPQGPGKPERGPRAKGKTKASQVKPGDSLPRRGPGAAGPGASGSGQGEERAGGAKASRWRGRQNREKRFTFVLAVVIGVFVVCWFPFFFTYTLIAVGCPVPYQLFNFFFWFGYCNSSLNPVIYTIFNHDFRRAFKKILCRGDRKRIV

[4] = biological target: 5-hydroxytryptamine receptor 2A (Rattus norvegicus, UniProt P14842); experiment: Displacement of [3H]ketanserin from 5HT2A receptor in rat cortex
5-hydroxytryptamine receptor 2A, sequence (P14842 whole entry): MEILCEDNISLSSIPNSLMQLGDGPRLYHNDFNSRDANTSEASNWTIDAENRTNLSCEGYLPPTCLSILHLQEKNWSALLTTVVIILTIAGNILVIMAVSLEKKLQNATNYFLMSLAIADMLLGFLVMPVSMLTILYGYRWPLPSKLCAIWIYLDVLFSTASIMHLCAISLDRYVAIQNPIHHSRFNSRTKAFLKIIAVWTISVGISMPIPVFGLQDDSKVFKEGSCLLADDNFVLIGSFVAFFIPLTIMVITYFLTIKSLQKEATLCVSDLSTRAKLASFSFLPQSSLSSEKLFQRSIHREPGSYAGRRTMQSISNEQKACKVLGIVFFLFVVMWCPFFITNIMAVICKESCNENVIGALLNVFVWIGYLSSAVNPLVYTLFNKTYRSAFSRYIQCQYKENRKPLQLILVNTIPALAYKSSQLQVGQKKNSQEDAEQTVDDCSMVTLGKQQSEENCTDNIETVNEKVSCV

[5] = biological target: T3, 5-hydroxytryptamine receptor 1A (Rattus norvegicus, UniProt P19327); experiment: Displacement of [3H]8-OHDPAT from 5HT1A receptor in rat hippocampus; type: tissue-based
T3 sequence (P19327 whole entry): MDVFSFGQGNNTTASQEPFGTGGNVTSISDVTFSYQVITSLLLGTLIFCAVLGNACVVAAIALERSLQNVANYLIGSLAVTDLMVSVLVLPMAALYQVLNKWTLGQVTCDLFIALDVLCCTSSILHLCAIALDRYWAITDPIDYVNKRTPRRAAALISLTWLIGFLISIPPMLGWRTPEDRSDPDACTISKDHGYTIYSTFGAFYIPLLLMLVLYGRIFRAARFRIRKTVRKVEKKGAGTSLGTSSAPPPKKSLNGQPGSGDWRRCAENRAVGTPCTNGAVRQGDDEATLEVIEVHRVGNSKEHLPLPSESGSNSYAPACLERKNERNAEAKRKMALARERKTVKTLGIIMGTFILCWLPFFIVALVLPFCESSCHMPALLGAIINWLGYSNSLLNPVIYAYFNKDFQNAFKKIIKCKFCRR

[6] = biological target: D(1A) dopamine receptor (Rattus norvegicus, UniProt P18901); experiment: Displacement of [3H]SCH-23390 from dopamine D1 receptor in rat striatum
D(1A) dopamine receptor, sequence (P18901 whole entry): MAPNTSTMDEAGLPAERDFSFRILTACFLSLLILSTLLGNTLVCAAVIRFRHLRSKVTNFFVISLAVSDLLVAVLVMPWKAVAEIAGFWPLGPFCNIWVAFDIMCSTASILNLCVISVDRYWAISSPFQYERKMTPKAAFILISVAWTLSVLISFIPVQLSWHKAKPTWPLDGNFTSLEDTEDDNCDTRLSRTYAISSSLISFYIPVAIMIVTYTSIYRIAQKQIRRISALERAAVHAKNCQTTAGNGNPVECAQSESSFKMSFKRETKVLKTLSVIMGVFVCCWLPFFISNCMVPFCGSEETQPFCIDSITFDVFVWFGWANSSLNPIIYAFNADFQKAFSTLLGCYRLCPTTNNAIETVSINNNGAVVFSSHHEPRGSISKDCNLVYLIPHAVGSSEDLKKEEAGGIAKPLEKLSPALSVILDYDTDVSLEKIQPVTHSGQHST

[7] = system: Rattus norvegicus; experiment: Plasma concentration in rat at 0.25 mg/kg, iv; type: ADME, organism-based; design: dose 0.25 mg/kg, route intravenous; conditions: in vivo
How it was run: (§1)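 Rats dosed iv at 0.25–1 mg/kg and sacrificed 30 min after injection. Mean ± SEM of three animals. Brain/plasma ratio assumes 1 g tissue equals 1 mL water.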

[8] = Ratio of drug level from brain to plasma in rat at 1 mg/kg, iv; type: ADME, organism-based; design: dose 1 mg/kg, route intravenous
How it was run: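 Rats given a single iv injection (0.25–1 mg/kg) and killed 30 min afterwards. Brain/plasma ratio calculated assuming 1 g tissue equals 1 mL water. Three animals per dose, mean ± SEM.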

[9] = system: Brain; experiment: Drug level in rat brain at 0.5 mg/kg, iv; type: ADME, organism-based; design: dose 0.5 mg/kg, route intravenous; conditions: in vivo, BLD = below limit of detection; how it was run: as §1
[10] = system: Rattus norvegicus; experiment: Agonist activity at 5HT3 receptor in iv dosed Sprague-Dawley rat assessed as induction of bradycardia measured after 5 to 30 mins post-treatment by von Bezold-Jarisch reflex test; type: functional
How it was run: (§2)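 Urethane-anesthetized rats, compound given iv. Agonism was scored as the compound itself evoking the von Bezold-Jarisch reflex (bradycardia). Antagonism was tested by giving the compound iv 5, 15 or 30 min before phenylbiguanide (PBG) and scoring the reduction of PBG-evoked bradycardia. ED50 is the dose giving half of the maximal bradycardia evoked by the same compound.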

[11] = biological target: T4, 5-hydroxytryptamine receptor 3A (Cavia porcellus, UniProt O70212); experiment: Antagonist activity at 5HT3 receptor in spontaneously beating guinea pig right atrium assessed as inhibition of serotonin-induced maximum response by noncompetitive binding assay; type: tissue-based, Cardiac atrium; conditions: read-out: IC50
T4 sequence (O70212 whole entry): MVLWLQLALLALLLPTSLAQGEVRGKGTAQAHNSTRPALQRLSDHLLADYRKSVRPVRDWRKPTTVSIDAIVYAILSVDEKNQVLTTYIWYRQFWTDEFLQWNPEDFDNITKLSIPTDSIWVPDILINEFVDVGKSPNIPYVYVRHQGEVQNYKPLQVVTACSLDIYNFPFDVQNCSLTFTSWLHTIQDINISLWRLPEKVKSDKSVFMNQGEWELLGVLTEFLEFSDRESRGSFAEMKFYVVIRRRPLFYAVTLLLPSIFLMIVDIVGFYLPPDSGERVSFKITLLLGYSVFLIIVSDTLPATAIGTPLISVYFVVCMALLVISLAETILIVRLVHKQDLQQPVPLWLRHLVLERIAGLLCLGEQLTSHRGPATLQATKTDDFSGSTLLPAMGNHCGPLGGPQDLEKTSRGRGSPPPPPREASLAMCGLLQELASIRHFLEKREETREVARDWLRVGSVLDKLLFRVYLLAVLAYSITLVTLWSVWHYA
How it was run: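 Spontaneously beating guinea pig right atria, exposed 30 min to test compound at 10 μM, followed by cumulative 5-HT log concentration-response curves versus control. Mean ± SEM of five to seven observations.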

[12] = biological target: T5, Adrenergic receptor alpha-1 (Rattus norvegicus, UniProt P15823+P23944+P43140); experiment: Displacement of [3H]prazosin from adrenergic alpha1 receptor in rat cortex
T5 sequence (P15823 whole entry): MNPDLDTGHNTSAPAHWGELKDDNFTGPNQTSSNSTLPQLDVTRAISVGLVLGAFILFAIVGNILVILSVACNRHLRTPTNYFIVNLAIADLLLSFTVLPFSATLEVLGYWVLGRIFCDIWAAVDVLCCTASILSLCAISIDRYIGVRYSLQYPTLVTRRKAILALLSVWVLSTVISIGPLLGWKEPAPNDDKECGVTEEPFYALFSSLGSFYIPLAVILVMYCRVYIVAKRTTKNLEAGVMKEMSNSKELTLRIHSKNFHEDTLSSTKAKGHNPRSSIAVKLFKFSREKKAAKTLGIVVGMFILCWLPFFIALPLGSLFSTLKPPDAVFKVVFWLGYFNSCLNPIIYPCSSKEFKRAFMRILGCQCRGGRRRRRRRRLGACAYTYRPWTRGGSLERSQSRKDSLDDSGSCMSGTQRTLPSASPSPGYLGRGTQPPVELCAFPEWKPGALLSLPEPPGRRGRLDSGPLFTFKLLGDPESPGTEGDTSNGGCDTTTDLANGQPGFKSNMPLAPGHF
T5 sequence (P23944 whole entry): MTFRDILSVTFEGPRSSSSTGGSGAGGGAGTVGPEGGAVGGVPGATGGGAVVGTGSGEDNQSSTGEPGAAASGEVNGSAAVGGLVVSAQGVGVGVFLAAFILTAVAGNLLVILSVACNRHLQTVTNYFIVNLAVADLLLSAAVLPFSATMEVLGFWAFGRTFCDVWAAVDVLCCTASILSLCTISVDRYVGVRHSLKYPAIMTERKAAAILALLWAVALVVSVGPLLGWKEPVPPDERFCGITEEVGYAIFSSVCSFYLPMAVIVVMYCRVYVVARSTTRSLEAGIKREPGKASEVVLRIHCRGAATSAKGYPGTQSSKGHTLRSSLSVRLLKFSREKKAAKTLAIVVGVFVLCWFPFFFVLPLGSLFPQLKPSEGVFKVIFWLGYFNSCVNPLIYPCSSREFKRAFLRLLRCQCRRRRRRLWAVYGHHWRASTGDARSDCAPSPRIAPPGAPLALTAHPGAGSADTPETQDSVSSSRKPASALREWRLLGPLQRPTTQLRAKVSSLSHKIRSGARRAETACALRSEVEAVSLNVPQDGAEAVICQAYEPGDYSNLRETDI
T5 sequence (P43140 whole entry): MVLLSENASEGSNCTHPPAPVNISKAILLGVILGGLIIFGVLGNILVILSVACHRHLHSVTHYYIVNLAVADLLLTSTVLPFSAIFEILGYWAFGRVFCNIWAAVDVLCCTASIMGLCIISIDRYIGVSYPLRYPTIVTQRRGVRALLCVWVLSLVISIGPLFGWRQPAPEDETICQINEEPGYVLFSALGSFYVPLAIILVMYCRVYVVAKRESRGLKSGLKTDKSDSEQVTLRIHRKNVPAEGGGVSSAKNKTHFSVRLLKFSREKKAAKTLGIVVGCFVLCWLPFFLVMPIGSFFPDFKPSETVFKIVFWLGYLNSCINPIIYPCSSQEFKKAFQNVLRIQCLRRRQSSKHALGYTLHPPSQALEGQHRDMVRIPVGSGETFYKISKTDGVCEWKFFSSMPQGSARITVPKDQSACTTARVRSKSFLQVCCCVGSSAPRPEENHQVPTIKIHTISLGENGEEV

[13] = system: Rattus norvegicus; experiment: Antagonist activity at 5HT3 receptor in iv dosed Sprague-Dawley rat assessed as inhibition of 1-phenylbiguanide-induced bradycardia administered 5 mins before 1-phenylbiguanide challenge measured after 5 to 30 mins post-treatment by von Bezold-Jarisch reflex test; type: functional; how it was run: as §2

Ki ([1]; read-out: Ki): 0.03 µM
SMILES: Fc1ccc2c(c1)nc(N1CCN(CC3=NCCN3)CC1)c1cccn12

Ki [2]: > 10 µM
Ki [3]: > 10 µM
Ki [4]: 9.81 µM
Ki [5]: > 10 µM
Ki ([1]; read-out: Ki): 0.00049 µM
Ki [6]: > 10 µM
SMILES: Cc1cccc2nc(N3CCN(Cc4cnc[nH]4)CC3)c3cccn3c12

Ki ([1]; read-out: Ki): 0.0222 µM
SMILES: Fc1ccc2c(c1)nc(N1CCN(CCn3ccnc3)CC1)c1cccn12

concentration [7]: 540 nM
Kp [8]: 0.03
Drug uptake [9]: BLD
IC50 [11]: 1.88 µM
SMILES: O=C(O)CN1CCN(c2nc3cc(F)ccc3n3cccc23)CC1
ED50 [10]: 0.036 mg/kg

Ki ([1]; read-out: Ki): 0.0178 µM
SMILES: Cc1cccc2nc(N3CCN(CCn4ccnc4)CC3)c3cccn3c12

Ki [2]: > 10 µM
Ki [3]: > 10 µM
Ki [4]: > 10 µM
Ki [5]: > 10 µM
Ki ([1]; read-out: Ki): 0.0056 µM
Ki [12]: > 10 µM
Ki [6]: > 10 µM
SMILES: Fc1ccc2c(c1)nc(N1CCN(Cc3ncc[nH]3)CC1)c1cccn12

Ki [1]: 0.013 µM
SMILES: Fc1ccc2c(c1)nc(N1CCN(Cc3ccccc3)CC1)c1cccn12

Ki ([1]; read-out: Ki): 0.00044 µM
SMILES: CN1CCN(c2nc3cccc(F)c3n3cccc23)CC1
ID50 [13]: 0.12 mg/kg
